Activity calls are given as the source filed them.
Key:
[1] = Lipid-water partition coefficient, logP of the compound; type: physicochemical
BMDM [2] = assay: Inhibition of pyroptosis in LPS-primed C57BL/6 mouse primary BMDM assessed as effect on nigericin-induced cell morphological changes at 5 uM by propidium iodide staining based confocal microscopy; type: functional
How it was run: (§1)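 Primary BMDM and J774A.1 cells treated with LPS and nigericin. Swelling, bubble formation and propidium iodide uptake visualized by epifluorescence microscopy.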

J774.A1 [3] = assay: Inhibition of pyroptosis cell death in LPS-primed immortalized mouse […] cells assessed as effect on nigericin-induced cell morphological changes by propidium iodide staining based confocal microscopy; type: functional; how it was run: as §1
BMDM [4] = assay: Inhibition of pyroptosis cell death in LPS-primed C57BL/6 mouse primary BMDM assessed as reduction in nigericin-induced IL-1beta secretion; type: functional, cell-based
How it was run: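 Primary murine macrophages primed with LPS and stimulated with nigericin across a dose range. IL-1β release, LDH release and Alamar blue measured. Means ± SE, ≥3 experimental replicates.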

THP-1 = assay: Inhibition of pyroptosis in LPS-primed human THP1 assessed as reduction in nigericin-induced pyroptotic-pore formation by propidium iodide uptake assay; type: functional, cell-based
How it was run: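 THP-1 cells induced to pyroptosis. Cell death read by LDH release and pore formation by PI uptake. Means ± SE, ≥3 experimental replicates.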

[5] = biological target: T1, Gasdermin-D (Mus musculus) (UniProt Q9D8T2); assay: Inhibition of GSDMD cytosol-plasma membrane translocation in LPS-primed immortalized mouse […] cells at 5 uM followed by subsequent nigericin stimulation by immunofluorescence assay; type: cell-based; conditions: J774.A1
T1 sequence (whole entry): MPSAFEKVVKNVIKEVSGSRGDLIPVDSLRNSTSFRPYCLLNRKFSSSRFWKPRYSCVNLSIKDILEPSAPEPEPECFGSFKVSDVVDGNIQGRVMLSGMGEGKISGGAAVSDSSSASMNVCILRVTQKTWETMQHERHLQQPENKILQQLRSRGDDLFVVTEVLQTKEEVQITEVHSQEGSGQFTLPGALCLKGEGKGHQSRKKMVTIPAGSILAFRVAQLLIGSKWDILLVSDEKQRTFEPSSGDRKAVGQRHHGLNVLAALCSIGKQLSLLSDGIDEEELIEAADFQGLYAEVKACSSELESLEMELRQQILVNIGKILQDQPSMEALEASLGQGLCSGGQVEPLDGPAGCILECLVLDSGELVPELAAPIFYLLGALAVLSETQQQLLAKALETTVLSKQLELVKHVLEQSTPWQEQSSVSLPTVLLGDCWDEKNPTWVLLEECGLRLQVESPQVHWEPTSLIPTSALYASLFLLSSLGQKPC
How it was run: (§2)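 Macrophages were LPS-primed, then stimulated with nigericin, in immortalized and primary cells. Anti-GSDMD immunofluorescence, with line-intensity histograms of cytosol versus plasma-membrane localization. Mean ± SEM, n ≥ 3 independent experiments.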

[6] = biological target: T1, Gasdermin-D (Mus musculus); assay: Inhibition of GSDMD cytosol-plasma membrane translocation in LPS-primed C57BL/6 mouse primary BMDM at 5 uM followed by nigericin stimulation by immunofluorescence assay; how it was run: as §2
Caspase-1 (Mus musculus) = biological target: T2, Caspase-1 (Mus musculus) (UniProt P29452); assay: Inhibition of caspase-1 activity in LPS-primed immortalized mouse […] cells assessed as reduction in nigericin-induced caspase-1 cleavage at 5 uM by Western blot analysis; type: cell-based; conditions: J774.A1
T2 sequence (whole entry): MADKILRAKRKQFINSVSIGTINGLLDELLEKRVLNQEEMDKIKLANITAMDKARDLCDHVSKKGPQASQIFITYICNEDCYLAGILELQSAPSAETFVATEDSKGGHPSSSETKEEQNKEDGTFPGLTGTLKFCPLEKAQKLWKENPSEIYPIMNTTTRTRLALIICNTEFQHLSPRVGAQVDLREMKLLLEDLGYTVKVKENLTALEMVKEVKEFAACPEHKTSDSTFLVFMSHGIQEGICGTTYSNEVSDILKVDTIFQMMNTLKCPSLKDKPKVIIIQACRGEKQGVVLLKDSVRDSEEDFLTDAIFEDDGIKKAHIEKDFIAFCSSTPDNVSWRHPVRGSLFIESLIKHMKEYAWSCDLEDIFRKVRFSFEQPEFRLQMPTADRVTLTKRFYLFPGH
How it was run: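 Western blot of full-length and cleaved caspase-1 and caspase-8 in J774A.1 cells after nigericin, with tubulin as loading control. Bands quantified as bar graphs.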

[7] = biological target: NACHT, LRR and PYD domains-containing protein 3 (Mus musculus) (UniProt Q8R4B8); assay: Activation of NLRP3 in LPS-primed C57BL/6 mouse primary BMDM transfected with eGFP-tagged ASC assessed as nigericin-induced ASC oligomerization by measuring speck formation at 5 uM by confocal microscopy
How it was run: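 Primary macrophages transfected with an ASC-GFP plasmid, then given LPS and nigericin to induce ASC specks. Imaged by confocal microscopy.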

[8] = biological target: Nlrp3/Pycard (Mus musculus) (UniProt Q8R4B8+Q9EPB4); assay: Inhibition of NLRP3-ASC interaction in LPS-primed immortalized mouse […] cells at 5 uM by co-immunoprecipitation assay; type: cell-based; conditions: J774.A1
How it was run: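 Coimmunoprecipitation of endogenous ASC and NLRP3 in immortalized macrophages.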

J774.A1 [9] = assay: Inhibition of pyroptosis in LPS-primed immortalized mouse […] cells assessed as reduction in poly (dA:dT) induced […] secretion by ELISA; type: functional, cell-based
How it was run: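 J774A.1 cells stimulated with flagellin or poly(dA:dT). IL-1β release measured by ELISA. Mean ± SEM, n ≥ 3 independent experiments.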

Caspase-1 (Homo sapiens) [10] = biological target: T3, Caspase-1 (Homo sapiens) (UniProt P29466); assay: Inhibition of ASC-mediated caspase-1 cleavage in human THP1 cells transfected with GFP-tagged ASC at 5 uM FACS analysis; type: cell-based; conditions: THP-1
T3 sequence (whole entry): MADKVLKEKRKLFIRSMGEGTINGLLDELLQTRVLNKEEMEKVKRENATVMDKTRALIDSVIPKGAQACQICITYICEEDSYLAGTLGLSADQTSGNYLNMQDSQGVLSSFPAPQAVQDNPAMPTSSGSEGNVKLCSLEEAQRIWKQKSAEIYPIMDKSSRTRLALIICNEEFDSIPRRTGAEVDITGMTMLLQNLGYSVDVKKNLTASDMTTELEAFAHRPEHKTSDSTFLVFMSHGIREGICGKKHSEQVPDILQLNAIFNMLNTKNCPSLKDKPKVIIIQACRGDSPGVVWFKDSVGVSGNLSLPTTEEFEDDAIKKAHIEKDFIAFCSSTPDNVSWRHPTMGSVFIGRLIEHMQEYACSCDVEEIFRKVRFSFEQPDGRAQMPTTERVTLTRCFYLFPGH

Caspase-1 (Homo sapiens) [11] = biological target: T3, Caspase-1 (Homo sapiens); assay: Inhibition of pronase-mediated caspase-1 degradation in HEK293 cell lysate at 5 uM measured after 30 mins by DARTS based Western blot analysis; type: cell-free
How it was run: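 DARTS assay: cell lysates pretreated with compound, then digested with different Pronase concentrations. Caspase-1 stability read by immunoblot against a histone H3 control.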

Mus musculus [12] = assay: Antiinflammatory activity against LPS-induced sepsis C57BL/6J mouse model assessed as reduction in alveolar congestion at 20 mg/kg, iv administered as single dose for 1 hr prior to LPS challenge and measured after 48 hrs by hematoxylin-eosin staining based inverted microscopy analysis; type: functional, organism-based
Mus musculus [13] = assay: Antiinflammatory activity against LPS-induced sepsis C57BL/6J mouse model assessed as reduction in serum IL-1beta level at 20 mg/kg, iv administered as single dose for 1 hr prior to LPS challenge and measured after 24 hrs of compound treatment by ELISA; type: functional, organism-based

Sequence of NACHT, LRR and PYD domains-containing protein 3 (Mus musculus) (Q8R4B8 whole entry, the tested form may be a part): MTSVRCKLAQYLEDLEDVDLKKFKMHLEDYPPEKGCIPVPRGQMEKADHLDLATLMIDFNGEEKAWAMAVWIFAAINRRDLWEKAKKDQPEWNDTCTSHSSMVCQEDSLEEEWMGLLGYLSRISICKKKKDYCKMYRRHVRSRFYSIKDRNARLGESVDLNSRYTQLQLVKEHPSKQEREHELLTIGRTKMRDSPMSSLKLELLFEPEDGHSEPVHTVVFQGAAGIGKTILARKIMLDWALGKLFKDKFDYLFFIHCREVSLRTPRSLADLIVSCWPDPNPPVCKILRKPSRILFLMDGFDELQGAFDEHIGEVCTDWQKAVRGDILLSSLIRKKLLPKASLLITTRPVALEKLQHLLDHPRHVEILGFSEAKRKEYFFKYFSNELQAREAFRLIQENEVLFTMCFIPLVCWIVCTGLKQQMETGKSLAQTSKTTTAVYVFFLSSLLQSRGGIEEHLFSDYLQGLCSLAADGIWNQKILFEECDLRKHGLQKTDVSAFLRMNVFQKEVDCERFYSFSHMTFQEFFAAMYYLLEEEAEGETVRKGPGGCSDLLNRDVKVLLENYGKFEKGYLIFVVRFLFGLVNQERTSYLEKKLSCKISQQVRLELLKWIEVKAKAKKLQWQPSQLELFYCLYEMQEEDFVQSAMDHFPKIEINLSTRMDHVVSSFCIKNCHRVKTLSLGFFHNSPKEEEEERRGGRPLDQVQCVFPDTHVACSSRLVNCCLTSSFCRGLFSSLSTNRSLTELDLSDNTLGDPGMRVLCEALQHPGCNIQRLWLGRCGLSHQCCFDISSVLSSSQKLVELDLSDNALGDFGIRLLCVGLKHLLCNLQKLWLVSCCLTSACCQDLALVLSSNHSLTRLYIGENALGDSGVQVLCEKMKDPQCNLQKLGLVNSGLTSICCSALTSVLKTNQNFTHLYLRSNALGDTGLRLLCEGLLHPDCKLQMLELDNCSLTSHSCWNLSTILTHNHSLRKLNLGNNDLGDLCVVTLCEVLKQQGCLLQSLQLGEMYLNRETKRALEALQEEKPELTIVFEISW
Sequence of Nlrp3/Pycard (Mus musculus) (Q8R4B8 whole entry, looked up): as the sequence (Q8R4B8 whole entry, the tested form may be a part) above
Sequence of Nlrp3/Pycard (Mus musculus) (Q9EPB4 whole entry, looked up): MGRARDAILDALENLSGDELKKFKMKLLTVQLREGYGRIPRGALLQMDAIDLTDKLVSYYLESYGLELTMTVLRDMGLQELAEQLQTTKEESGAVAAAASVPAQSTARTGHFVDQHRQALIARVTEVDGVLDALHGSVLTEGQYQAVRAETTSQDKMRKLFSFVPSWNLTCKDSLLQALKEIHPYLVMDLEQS

CCOC(CN1C(=O)C(NC(=O)Nc2ccc(C)cc2)(C(F)(F)C(=O)Nc2ccc(C)cc2)c2ccccc21)OCC (stereo not given)
4.1: logP [1]
inactive: Activity [7] | inhibition [8]
active: inhibition (BMDM [2]) | inhibition (J774.A1 [3]) | inhibition (BMDM [4]) Dose-dependent effect | inhibition (THP-1) | inhibition [5] | inhibition [6] | inhibition (Caspase-1 (Mus musculus)) | inhibition (J774.A1 [9]) | inhibition (Caspase-1 (Homo sapiens) [10]) | inhibition (Caspase-1 (Homo sapiens) [11]) | Activity (Mus musculus [12]) | Activity (Mus musculus [13])

From ChEMBL document CHEMBL4619791, “3-Difluoroalkyl Quaternary Oxindoles Inhibit Macrophage Pyroptosis by Blocking Inflammasome Recruitment of Caspase-1” (ACS Med Chem Lett, 2020)
